This passage reports GI50 and RatioGI50 results from ChEMBL document CHEMBL3352314, “Synthesis and antiproliferative activity of 8-hydroxyquinoline derivatives containing a 1,2,3-triazole moiety” (Eur J Med Chem, 2014).

In brackets after ≈: the same amount, converted by molar mass.

Series [1] deals with 786-0. The series can be described thus: Antiproliferative activity against human 786-0 cells assessed as growth inhibition after 48 hrs by sulforhodamine B assay. It is filed as functional. The following applies: 786-0, 48 h. A digest of the protocol: (§1)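 Cells in RPMI with penicillin:streptomycin added, exposed 48 h at 37 °C, 5% CO2 to 0.25, 2.5, 25 and 250 µg/mL compound in DMSO/RPMI (0.1% v/v). Doxorubicin (0.025–25 µg/mL) served as positive control. Cells were then fixed with 50% TCA and stained with sulforhodamine B, with protein read at 540 nm. Growth = 100×(T−T0)/(C−T0), using T0 and 48 h readings. GI50 was obtained by non-linear regression. Done in triplicate.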

Series [2] can be described thus: Antiproliferative activity against human PC3 cells assessed as growth inhibition after 48 hrs by sulforhodamine B assay. The following applies: PC-3, 48 h. It is filed as functional. The essentials: as §1
The subject of series [3] is NCI-H460. The series is described as follows: Selectivity index, ratio of GI50 for human HaCaT cells to GI50 for human NCI-H460 cells. It is filed as functional.
Series [4] in a line: Antiproliferative activity against human OVCAR3 cells assessed as growth inhibition after 48 hrs by sulforhodamine B assay. It is filed as functional. The following applies: OVCAR-3, 48 h. The essentials: as §1
A general note: The SRB assay estimates cell density from bound dye.

In series [5] the test system is NCI-H460. The series is described as follows: Antiproliferative activity against human NCI-H460 cells assessed as growth inhibition after 48 hrs by sulforhodamine B assay. It is filed as functional. The conditions noted are these: NCI-H460, 48 h. The essentials: as §1
Series [6] concerns NCI/ADR-RES. The series can be described thus: Antiproliferative activity against human NCI/ADR-RES cells assessed as growth inhibition after 48 hrs by sulforhodamine B assay. It is filed as functional. A digest of the protocol: as §1
Series [7] concerns U-251. The series is described as follows: Antiproliferative activity against human U251 cells assessed as growth inhibition after 48 hrs by sulforhodamine B assay. It is filed as functional. The following applies: U-251, 48 h. The essentials: as §1
Series [8] relates to HaCaT. The series can be described thus: Selectivity index, ratio of GI50 for human HaCaT cells to GI50 for human MCF7 cells. It is filed as functional.
Series [9] relates to MCF7. The series is described as follows: Antiproliferative activity against human MCF7 cells assessed as growth inhibition after 48 hrs by sulforhodamine B assay. It is filed as functional. The following applies: MCF7, 48 h. The essentials: as §1
For series [10], the system named is HaCaT. The series can be described thus: Selectivity index, ratio of GI50 for human HaCaT cells to GI50 for human 786-0 cells. It is filed as functional.
In series [11] the test system is HaCaT. The series can be described thus: Selectivity index, ratio of GI50 for human HaCaT cells to GI50 for human OVCAR3 cells. It is filed as functional.
For series [12], the system named is HaCaT. The series is described as follows: Selectivity index, ratio of GI50 for human HaCaT cells to GI50 for human U251 cells. It is filed as functional.
The subject of series [13] is HaCaT. The series is described as follows: Selectivity index, ratio of GI50 for human HaCaT cells to GI50 for human NCI/ADR-RES cells. It is filed as functional.
Series [14] in a line: Antiproliferative activity against human HaCaT cells assessed as growth inhibition after 48 hrs by sulforhodamine B assay. It is filed as cell-based. The essentials: as §1
The test system of series [15] is HaCaT. The series is described as follows: Selectivity index, ratio of GI50 for human HaCaT cells to GI50 for human PC3 cells. It is filed as functional.

The GI50 is the concentration that inhibits growth by half. On to `Clc1cc(Cl)c(Cn2cc(CCCOc3cccc4cccnc34)nn2)c(Cl)c1`, for which the GI50 in series [1] is 5.6 µg/mL (≈ 12.5 µM); in series [2], 2.8 µg/mL (≈ 6.25 µM); in series [4], 11.4 µg/mL (≈ 25.5 µM); in [5], 7.4 µg/mL (≈ 16.5 µM); in [6] it was 2.8 µg/mL (≈ 6.25 µM); in [7] it was 3.1 µg/mL (≈ 6.92 µM). In series [9], the 50% growth inhibitory concentration (GI50) amounted to 2.9 µg/mL (≈ 6.48 µM). The RatioGI50 came to 0.7 in [3]; 1.8 in series [8]; 0.9 in series [10]; 0.5 in [11]; 1.7 in [12]; 1.9 in [13]. In addition, the RatioGI50 in [15] is reported as 1.9. Further, in series [14], the concentration for 50% growth inhibition (GI50) at 48 h came to 5.3 µg/mL (≈ 11.8 µM).

`Clc1ccc(Br)cc1Cn1cc(CCCOc2cccc3cccnc23)nn1`: the concentration for 50% growth inhibition (GI50) was greater than 250 µg/mL in [1]; 8.2 µg/mL (≈ 17.9 µM) in series [2]; 8 µg/mL (≈ 17.5 µM) in series [4]; 7.9 µg/mL (≈ 17.3 µM) in [5]; 2.5 µg/mL (≈ 5.46 µM) in series [6]; 8.7 µg/mL (≈ 19 µM) in [7]. Also, the concentration for 50% growth inhibition (GI50) in series [9] is 9.6 µg/mL (≈ 21 µM). In addition, the RatioGI50 in [3] worked out at 0.6; in series [8], 0.5; in [11] it was 0.6; in series [12] it was 0.6; in series [13], 2; in [15] it was 0.6. Moreover, the GI50 at 48 h in [14] is 4.9 µg/mL (≈ 10.7 µM).

In the case of `c1ccc(Cn2cc(CCCOc3cccc4cccnc34)nn2)cc1`, the GI50 came to 25 µg/mL (≈ 72.6 µM) in [1]; 16.8 µg/mL (≈ 48.8 µM) in series [2]; 24.3 µg/mL (≈ 70.6 µM) in [4]; 28.6 µg/mL (≈ 83 µM) in series [5]; 10.4 µg/mL (≈ 30.2 µM) in series [6]; 25.2 µg/mL (≈ 73.2 µM) in series [7]. Besides, the GI50 in series [9] came to 12.7 µg/mL (≈ 36.9 µM). The RatioGI50 in series [3] was 0.4; in series [8], 1; in series [10], 0.5; in series [11], 0.5; in series [12], 0.5; in series [13], 1.2. Besides, the RatioGI50 in [15] was 0.8. Further, the GI50 at 48 h in series [14] was 12.7 µg/mL (≈ 36.9 µM).

For `c1cncc(CCCn2cc(CCCOc3cccc4cccnc34)nn2)c1`, the GI50 was 69.4 µg/mL (≈ 186 µM) in series [1]; 26.7 µg/mL (≈ 71.5 µM) in series [2]; 39.1 µg/mL (≈ 105 µM) in series [4]; 44.3 µg/mL (≈ 119 µM) in [5]; 12.5 µg/mL (≈ 33.5 µM) in [6]; 25.1 µg/mL (≈ 67.2 µM) in series [7]. The GI50 in [9] is 27.8 µg/mL (≈ 74.4 µM). Also, the RatioGI50 in series [3] came to 0.6; in series [8], 0.9; in series [10] it was 0.4; in [11] it was 0.6; in [12] it was 1; in series [13] it was 2. For the same molecule, the RatioGI50 in series [15] was 0.9. The GI50 at 48 h in [14] is 25 µg/mL (≈ 66.9 µM).

Consider `CC1(C)O[C@H]2[C@@H](O1)[C@@H](Cn1cc(CCCOc3cccc4cccnc34)nn1)O[C@@H]1OC(C)(C)O[C@@H]12`, for which the GI50 in series [1] is 30.8 µg/mL (≈ 62 µM); in series [2], 16.2 µg/mL (≈ 32.6 µM); in series [4] it was less than 0.25 µg/mL; in [5], 30.1 µg/mL (≈ 60.6 µM); in series [6], 28.6 µg/mL (≈ 57.6 µM); in [7], 24.3 µg/mL (≈ 48.9 µM). Further, the GI50 in [9] stood at 2.6 µg/mL (≈ 5.24 µM). Moreover, the RatioGI50 is on record as 1 in series [3]; 11.3 in [8]; 0.9 in [10]; greater than 117.6 in series [11]; 1.2 in series [12]; 1 in series [13]. Also, the RatioGI50 in series [15] was determined as 1.8. In [14], the concentration for 50% growth inhibition (GI50) at 48 h came out at 29.4 µg/mL (≈ 59.2 µM).

Take `O=C(Cn1cc(CCCOc2cccc3cccnc23)nn1)OCc1ccc(F)c(F)c1`: the 50% growth inhibitory concentration (GI50) is 26.1 µg/mL (≈ 59.5 µM) in series [1]; 2.9 µg/mL (≈ 6.61 µM) in series [2]; 15.1 µg/mL (≈ 34.4 µM) in [4]; 29.2 µg/mL (≈ 66.6 µM) in [5]; 4.9 µg/mL (≈ 11.2 µM) in [6]; 26.5 µg/mL (≈ 60.4 µM) in series [7]. Besides, in [9], the GI50 worked out at 27.2 µg/mL (≈ 62 µM). The RatioGI50 stood at 0.7 in [3]; 0.8 in series [8]; 0.8 in [10]; 1.4 in series [11]; 0.8 in series [12]; 4.4 in [13]. Further, in [15], the RatioGI50 worked out at 7.4. The GI50 at 48 h in series [14] came to 21.4 µg/mL (≈ 48.8 µM).

On to `COc1cccc2c1C(=O)c1c(O)c3c(c(O)c1C2=O)C[C@@](O)(C(=O)CO)C[C@@H]3O[C@H]1C[C@H](N)[C@H](O)[C@H](C)O1` [DOXORUBICIN], for which the GI50 in [1] was 0.15 µg/mL (≈ 0.276 µM); in [2], 3.8 µg/mL (≈ 6.99 µM); in series [4], 0.43 µg/mL (≈ 0.791 µM); in [5], less than 0.025 µg/mL; in series [6] it was 0.54 µg/mL (≈ 0.994 µM); in [7], 0.039 µg/mL (≈ 0.0718 µM). The GI50 in series [9] is 0.038 µg/mL (≈ 0.0699 µM). Further, the GI50 at 48 h in series [14] was 0.11 µg/mL (≈ 0.202 µM).
